Laboratory results published in ChEMBL document CHEMBL1157664, “Aminopyridinecarboxamide-based inhibitors: Structure-activity relationship” (Bioorg Med Chem, 2010).
pIC50: −log10 of the molar value.

Key:
[1] = biological target: T1, Inhibitor of nuclear factor kappa-B kinase subunit beta (Homo sapiens, UniProt O14920); test: Inhibition of human recombinant IKK2-mediated transfer of [gamma33P]ATP to biotinylated IkappaBalpha after 30 mins by scintillation counting
T1 sequence (O14920 whole entry): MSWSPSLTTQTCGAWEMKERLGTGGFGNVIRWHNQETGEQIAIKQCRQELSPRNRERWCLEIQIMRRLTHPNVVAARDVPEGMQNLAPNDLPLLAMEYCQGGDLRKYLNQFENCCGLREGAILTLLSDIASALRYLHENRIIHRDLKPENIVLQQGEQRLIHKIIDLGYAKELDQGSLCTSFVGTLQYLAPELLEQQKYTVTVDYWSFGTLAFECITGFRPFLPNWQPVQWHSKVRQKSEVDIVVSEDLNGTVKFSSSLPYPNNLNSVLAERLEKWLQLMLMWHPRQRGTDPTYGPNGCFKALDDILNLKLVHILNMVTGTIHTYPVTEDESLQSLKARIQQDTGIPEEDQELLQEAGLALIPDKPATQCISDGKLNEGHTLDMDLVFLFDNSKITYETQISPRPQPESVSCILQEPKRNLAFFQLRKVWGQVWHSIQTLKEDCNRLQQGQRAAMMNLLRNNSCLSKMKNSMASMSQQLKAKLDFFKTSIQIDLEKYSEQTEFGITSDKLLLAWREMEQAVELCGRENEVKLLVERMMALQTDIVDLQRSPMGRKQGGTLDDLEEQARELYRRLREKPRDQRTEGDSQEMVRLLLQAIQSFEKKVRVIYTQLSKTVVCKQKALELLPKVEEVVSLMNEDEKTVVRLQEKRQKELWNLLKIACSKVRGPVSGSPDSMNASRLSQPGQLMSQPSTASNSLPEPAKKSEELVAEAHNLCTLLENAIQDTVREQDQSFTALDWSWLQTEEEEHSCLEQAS
How it was run: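 Recombinant human IKK-2 enzyme (46 nM/rxn, 200 ng/rxn). Substrate 5 µM biotinylated IκBα peptide (residues spanning Ser32/Ser36) with 1 µM ATP plus 0.1 µCi [γ-33P]ATP. Buffer 25 mM Hepes pH 7.6 with 1 mM DTT, 2 mM MgCl2, 2 mM MnCl2, 10 mM NaF. Incubated 30 min at 25 °C, stopped with AG1X8 resin in formate buffer pH 3. Supernatant ³³P read by scintillation counting.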

[2] = Antiinflammatory activity in human synovial fibroblasts assessed as inhibition of IL-1-beta-stimulated IL8 production treated 1 hr before IL1-beta challenge measured after 18 hrs by ELISA; format: functional
How it was run: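 Rheumatoid arthritis patient synovial fibroblasts seeded at 1.5 × 10^4 cells/well in DMEM + 15% FBS and left to attach overnight. Medium then changed to DMEM + 1% FBS. Cells pretreated 1 h with increasing compound concentrations (0.2% Me2SO final), then stimulated 18 h with 1 ng/mL IL-1β. Secreted IL-8 measured by ELISA against standard curves (4-parameter logistic). Cytotoxicity checked by Alamar Blue.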

Row | SMILES | pIC50 [1] | pIC50 [2]
1 | C[C@@H]1CN(c2cc(C(=O)Nc3ccc4c(c3)-c3c(c(C(N)=O)nn3-c3ccc(F)cc3)CC4)c(Cl)cn2)CCN1C | 7.32 | 5.66
2 | CN1CCCN(c2cc(C(=O)Nc3ccc4c(c3)-c3c(c(C(N)=O)nn3-c3ccc(F)cc3)CC4)c(Cl)cn2)CC1 | 7.54 | 5.63
3 | NC(=O)c1nn(-c2ccc3c(c2)OCO3)c2c1CCc1ccc(NC(=O)c3nc(N4CCOCC4)ccc3Cl)cc1-2 | 6.21 | < 4.00
4 | CNc1ncccc1C(=O)Nc1ccc2c(c1)-c1c(c(C(N)=O)nn1-c1ccc3c(c1)OCO3)CC2 | 6.68 | 5.47
5 | NC(=O)c1nn(-c2ccc(F)cc2)c2c1CCc1ccc(NC(=O)c3cccnc3N3CCOCC3)cc1-2 | 4.85 | 
6 | NC(=O)c1nn(-c2ccc3c(c2)OCO3)c2c1CCc1ccc(NC(=O)c3cccnc3Cl)cc1-2 | 7.47 | 5.30
7 | CN1CCN(c2ccc(Cl)c(C(=O)Nc3ccc4c(c3)-c3c(c(C(N)=O)nn3-c3ccc5c(c3)OCO5)CC4)n2)CC1 | 6.53 | 5.35
8 | CN1CCN(c2ncccc2C(=O)Nc2ccc3c(c2)-c2c(c(C(N)=O)nn2-c2ccc(F)cc2)CC3)CC1 | 4.79 | 
9 | NC(=O)c1nn(-c2ccc(F)cc2)c2c1CCc1ccc(NC(=O)c3cc(N4CCNCC4)ncc3Cl)cc1-2 | 8.00 | 5.61
10 | C[C@H]1CN(c2cc(C(=O)Nc3ccc4c(c3)-c3c(c(C(N)=O)nn3-c3ccc(F)cc3)CC4)c(Cl)cn2)CCN1C | 7.35 | 5.88
11 | C[C@@H]1CN(c2cc(C(=O)Nc3ccc4c(c3)-c3c(c(C(N)=O)nn3-c3ccc(F)cc3)CC4)c(Cl)cn2)CCN1 | 7.27 | 5.40
12 | CN(C)CCNc1cc(C(=O)Nc2ccc3c(c2)-c2c(c(C(N)=O)nn2-c2ccc(F)cc2)CC3)c(Cl)cn1 | 7.15 | 5.33
13 | CC(C)N1CCN(c2cc(C(=O)Nc3ccc4c(c3)-c3c(c(C(N)=O)nn3-c3ccc(F)cc3)CC4)c(Cl)cn2)CC1 | 6.97 | 5.83
14 | CNc1ccc(Cl)c(C(=O)Nc2ccc3c(c2)-c2c(c(C(N)=O)nn2-c2ccc4c(c2)OCO4)CC3)n1 | 6.32 | 5.24
15 | NC(=O)c1nn(-c2ccc(F)cc2)c2c1CCc1ccc(NC(=O)c3cc(N4CCOCC4)ncc3Cl)cc1-2 | 6.84 | 5.67
16 | CN1CCN(c2ncccc2C(=O)Nc2ccc3c(c2)-c2c(c(C(N)=O)nn2-c2ccc4c(c2)OCO4)CC3)CC1 | 4.76 | 
17 | NC(=O)c1nn(-c2ccc3c(c2)OCO3)c2c1CCc1ccc(NC(=O)c3cc(N4CCNCC4)ncc3Cl)cc1-2 | 7.40 | 5.73

Row | SMILES | pIC50 [1] | pIC50 [2]
18 | CN1CCN(c2cc(C(=O)Nc3ccc4c(c3)-c3c(c(C(N)=O)nn3-c3ccc5c(c3)OCO5)CC4)c(Cl)cn2)CC1 | 7.48 | 6.20
19 | C[C@H]1CN(c2cc(C(=O)Nc3ccc4c(c3)-c3c(c(C(N)=O)nn3-c3ccc(F)cc3)CC4)c(Cl)cn2)CCN1 | 7.29 | 5.88
20 | NC(=O)c1nn(-c2ccc3c(c2)OCO3)c2c1CCc1ccc(NC(=O)c3cccnc3N)cc1-2 | 5.87 | 
21 | NC(=O)c1nn(-c2ccc(F)cc2)c2c1CCc1ccc(NC(=O)c3ccnc(N4CCOCC4)c3)cc1-2 | 6.23 | < 5.30
22 | NC(=O)c1nn(-c2ccc(F)cc2)c2c1CCc1ccc(NC(=O)c3cccnc3Cl)cc1-2 | 7.33 | 4.92
23 | CN1CCN(c2cc(C(=O)Nc3ccc4c(c3)-c3c(c(C(N)=O)nn3-c3ccc(F)cc3)CC4)ccn2)CC1 | 6.90 | < 5.30
24 | NC(=O)c1nn(-c2ccc(F)cc2)c2c1CCc1ccc(NC(=O)c3nc(N4CCOCC4)ccc3Cl)cc1-2 | 5.90 | 5.52
25 | C[C@@H]1CN(c2cc(C(=O)Nc3ccc4c(c3)-c3c(c(C(N)=O)nn3-c3ccc(F)cc3)CC4)c(Cl)cn2)C[C@H](C)N1 | 7.34 | 5.07
26 | NC(=O)c1nn(-c2ccc(F)cc2)c2c1CCc1ccc(NC(=O)c3cccnc3N)cc1-2 | 5.63 | 
27 | NC(=O)c1nn(-c2ccc3c(c2)OCO3)c2c1CCc1ccc(NC(=O)c3cccnc3N3CCOCC3)cc1-2 | 5.23 | 
28 | CN1CCN(c2ccc(Cl)c(C(=O)Nc3ccc4c(c3)-c3c(c(C(N)=O)nn3-c3ccc(F)cc3)CC4)n2)CC1 | 6.46 | 5.32
29 | CN(C)CCN(C)c1cc(C(=O)Nc2ccc3c(c2)-c2c(c(C(N)=O)nn2-c2ccc(F)cc2)CC3)c(Cl)cn1 | 7.72 | 5.38
30 | CNc1ncccc1C(=O)Nc1ccc2c(c1)-c1c(c(C(N)=O)nn1-c1ccc(F)cc1)CC2 | 5.49 | 
31 | COCCN1CCN(c2cc(C(=O)Nc3ccc4c(c3)-c3c(c(C(N)=O)nn3-c3ccc(F)cc3)CC4)c(Cl)cn2)CC1 | 7.23 | 5.99
32 | NC(=O)c1nn(-c2ccc(F)cc2)c2c1CCc1ccc(NC(=O)c3cc(N4CCCNCC4)ncc3Cl)cc1-2 | 7.57 | 5.71
33 | C[C@@H]1CN(c2cc(C(=O)Nc3ccc4c(c3)-c3c(c(C(N)=O)nn3-c3ccc(F)cc3)CC4)c(Cl)cn2)C[C@H](C)N1C | 7.01 | 5.26
34 | NC(=O)c1nn(-c2ccc3c(c2)OCO3)c2c1CCc1ccc(NC(=O)c3cc(N4CCOCC4)ncc3Cl)cc1-2 | 7.05 | 6.07
